Source: PubChem
S1P4 antagonist – blocks the human S1P4 receptor | O95977 | 0.26% of 220,000 active | S1P4-expressing cells, antagonist mode, reporter read-out | inhibition, % at 4.98 µM; in the data active = inhibition above about 29%;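 note: 0% = wells stimulated with agonist and 100% = vehicle wells without agonist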
NPY1 pot ag – potentiates or activates human NPY-Y1 receptor | P25929 | NPY-Y1 expressing cells, potentiator/agonist activation | activation, % at 3.6 µM | 0.37% of 220,000 active | AID 1304; in the data active = activation above about 33%, passing the limit was not always enough;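 note: cells stimulated with NPY at EC10 then isoproterenol at EC100; 0% = low agonist plus stimulus and 100% = saturating agonist plus stimulus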
Target sequence (P25929 whole entry, looked up): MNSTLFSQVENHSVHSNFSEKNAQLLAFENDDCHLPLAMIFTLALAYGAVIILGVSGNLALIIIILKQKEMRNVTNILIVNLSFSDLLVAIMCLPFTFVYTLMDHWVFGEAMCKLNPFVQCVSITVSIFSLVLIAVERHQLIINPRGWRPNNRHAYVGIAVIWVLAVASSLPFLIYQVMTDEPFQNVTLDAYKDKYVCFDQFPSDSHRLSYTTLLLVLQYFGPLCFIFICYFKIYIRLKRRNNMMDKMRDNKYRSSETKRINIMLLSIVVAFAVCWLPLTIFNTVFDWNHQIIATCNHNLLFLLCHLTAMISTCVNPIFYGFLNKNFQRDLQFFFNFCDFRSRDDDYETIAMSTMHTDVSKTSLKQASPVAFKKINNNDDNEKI
NPY-Y2 antag – blocks the human neuropeptide Y Y2 receptor. inhibition, % at 2.7 µM. NPY-Y2 expressing cells, antagonist mode. AID 793. P49146. 0.99% of 140,000 active; in the data active = inhibition above about 17%;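 note: 0% = vehicle with agonist challenge and 100% = reference antagonist with challenge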
S1P4 ag – activates the human S1P4 receptor; S1P4-expressing cell line, agonist reporter assay; activation, % at 4.98 µM; 0.35% of 220,000 active; AID 1509; in the data active = activation above about 11%;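 note: 0% = DMSO vehicle and 100% = reference agonist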
NPY-Y1 antag – antagonists of human neuropeptide Y receptor Y1. inhibition, % at 3.6 µM. HEK293-CNG Y1 cells, membrane potential fluorescence; NPY at EC95, then isoproterenol. P25929. 1% of 200,000 active;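 active = inhibition above the campaign mean inhibition of all tested compounds plus 3 SD, cut at about 20% in these data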;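 note: 0% = DMSO wells given NPY plus isoproterenol and 100% = isoproterenol alone without NPY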
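Test system: HEK293 cells co-expressing NPY Y1 receptor and cyclic-nucleotide gated channel; Also added: NPY (25 nM), isoproterenol (1 µM), Ro 20-1724 (25 µM); Compound dosing: one concentration, 3.6 µM, in 0.4% DMSO; Timing: dye 3 h, compound 60 min room temperature, stimulation 45 min; Technique: Membrane-potential fluorescent dye readout.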
NPY2 pot ag – human NPY-Y2 potentiation or agonism, primary screen; 0.45% of 220,000 active; activation, % at 3.6 µM; P49146; cells expressing NPY-Y2, potentiator/agonist read-out; AID 1359; in the data active = activation above about 27%;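 note: cells stimulated with NPY near EC25 plus isoproterenol at EC100; 0% = vehicle plus submaximal agonist and 100% = vehicle plus saturating agonist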
S1P4 ag conf – confirmation of human S1P4 receptor agonists. shares compounds with S1P4 ag. S1P4 agonist cell-based reporter assay. activation, % at 4.98 µM. 7% of 740 active. AID 1523; in the data active = activation above about 12%;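 note: 0% = vehicle and 100% = full reference agonist response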
S1P1 agonist – counter-screen for S1P4 agonists: agonists of human S1P1 | 4% of 740 active | S1P1 agonist cell-based assay, activation | shares compounds with S1P4 ag | activation, % at 4.98 µM; in the data active = activation above about 21%;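 note: 0% = vehicle wells and 100% = reference agonist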
Numbers without * were called inactive; . = no result shown. Hits are enriched below; roughly 2.4% of the tested compounds scored in any of these assays.

SMILES	S1P4 antagonist	NPY1 pot ag	NPY-Y2 antag	S1P4 ag	NPY-Y1 antag	NPY2 pot ag	S1P4 ag conf	S1P1 agonist
O=C(N/N=C/c1ccc(N2CCOCC2)cc1)C1CC1	0.3	10.2	.	-1.5	-0.8	2.2	.	.
Cc1ccc2[nH]c(=O)c(CN(C)C(=O)c3cccs3)cc2c1	-10.7	9.7	.	21.6*	-0.8	6.7	-2.8	-6.8
COc1cc(C#N)c(NC(=S)N2CCOCC2)cc1OC	-2.8	3.0	.	24.3*	5.2	-3.0	-2.1	-7.4
Cc1nn(Cc2nnc(SCC(=O)Nc3cccc(C(F)(F)F)c3)n2C)c(C)c1[N+](=O)[O-]	12.5	15.1	.	55.9*	.	10.1	-2.4	-5.0
O=[n+]1c2c(n([O-])c3cc(F)ccc31)CCCC2	-7.8	8.4	2.6	21.4*	-6.9	-1.3	-1.6	-6.8
Cc1ccc(NC(=O)Cn2cc3c(n2)CCC(C)C3)cc1 (configuration not stated)	2.8	-23.4	5.6	27.1*	2.1	-12.8	-2.5	-6.7
Cc1ccc2c(c1)N(C(C)C(=O)NCc1cccs1)C(=O)CO2 (configuration not stated)	-14.1	-2.6	.	1.4	-2.6	-1.4	.	.
Cc1cc(C)n(S(=O)(=O)c2ccc(C)c(C)c2C)n1	-20.7	24.6	4.5	0.2	2.1	-1.1	.	.
CCCCc1c(O)cc(C)[nH]c1=O	2.6	-1.2	.	-0.2	.	-11.8	.	.
CC(=O)N1CCN(S(=O)(=O)c2ccc(F)c(Cl)c2)CC1	-9.8	-5.9	.	-0.3	9.1	-4.0	.	.
O=C(c1cc(C2CC2)on1)N1CCN(C(c2ccccc2)c2ccccc2)CC1	-6.0	-5.5	-1.9	3.9	-1.7	5.1	.	.
CCN(CC)c1ccc(-c2n[nH]c(=S)n2-c2ccccc2)cc1	-17.4	-4.6	.	12.1*	1.3	-4.2	-0.8	0.3
O=C(Cn1cncn1)NCc1ccc(Cl)cc1	-11.2	5.8	2.5	13.2*	3.5	-2.6	-2.3	-6.4
CC(NC(=O)CN(C)Cc1cccs1)c1ccccc1 (configuration not stated)	-5.4	9.4	.	0.7	1.5	0.9	.	.
O=C(c1ccc(NC(=S)Nc2ccc(Cl)c(Cl)c2)cc1)N1CCCC1	-24.4	-11.1	-0.6	22.9*	-2.8	-1.4	-2.5	-2.3
CCN(c1ccccc1)c1nc2nonc2nc1NCCO	6.1	-10.1	.	1.9	.	0.4	.	.
CCCN(CCC)C(=O)Cn1c2ccccc2c2nc(=O)cc(C)n21	-21.4	0.5	9.3	2.9	2.3	6.8	.	.
O=C(NCc1ccc2c(c1)OCO2)c1n[nH]c(=O)c2ccccc12	-32.9	-3.5	.	1.5	0.1	2.1	.	.
COc1ccc(C)cc1NC(=O)c1ccc2c(SCC(=O)O)c3c(nc2c1)CCCC3	-11.8	5.3	.	45.4*	.	-14.0	-2.0	-2.8
CCn1c(C)cc(/C=C2/NC(=O)N(c3ccccc3)C2=O)c1C	-12.4	-6.4	.	2.4	2.7	7.0	.	.
COc1ccccc1CNC(=O)CSc1ccc(-c2ccncc2)nn1	-2.0	-3.1	.	29.1*	1.8	2.1	-1.1	4.6
O=S(=O)(c1ccc(Cl)cc1)N1CCN(c2nc(-c3cccs3)nc3ccccc23)CC1	-5.4	15.7	0.9	15.4*	0.5	-4.3	-2.5	5.9
O=c1c2[nH]c3ccccc3c2ncn1CCC1=CCCCC1	-9.3	-5.7	4.3	17.1*	6.8	-8.3	-1.5	-1.9
CCOc1cc(C(=S)N2CCCCC2)ccc1OCC(=O)NCc1ccccc1	-10.9	3.8	6.3	-1.0	0.9	-2.6	.	.
COc1ccc(N=C2C(=Nc3ccc(OC)cc3)N(c3ccc(OC)cc3)C(=S)N2c2ccccc2)cc1	0.4	-12.3	0.1	0.3	1.8	1.1	.	.
SMILES	S1P4 antagonist	NPY1 pot ag	NPY-Y2 antag	S1P4 ag	NPY-Y1 antag	NPY2 pot ag	S1P4 ag conf	S1P1 agonist
Nc1nc(Nc2ccc(Cl)cc2Cl)nc(C(F)(F)F)n1	-9.3	-10.6	4.0	29.9*	1.5	1.9	26.6*	-1.6
CCN(N)C(=S)Nc1ccc(F)cc1	3.7	12.2	.	32.9*	2.7	-9.5	-1.4	-7.6
Cc1nn(CC(=O)c2ccccc2)c(=O)c2nn(-c3ccccc3F)c(C)c12	-14.7	-26.8	7.9	-1.0	-2.3	-7.6	.	.
CN(CC(O)Cn1cnc2c1c(=O)n(C)c(=O)n2C)c1ccccc1 (configuration not stated)	-15.9	-18.4	.	2.0	9.8	3.2	.	.
COCCn1c(=NC(=O)c2ccc3c(c2)OCCO3)sc2cc(S(N)(=O)=O)ccc21	-3.9	10.2	.	15.9*	3.0	-17.6	-1.4	-5.7
COc1ccc(OC)c(-n2c(-c3cc(-c4ccccc4)n[nH]3)n[nH]c2=S)c1	-5.5	-15.6	1.5	3.3	8.8	-9.6	.	.
O=c1oc2c(CN3CCN(CCO)CC3)c(O)ccc2cc1-c1ccccn1	1.4	7.7	.	14.4*	.	-10.0	6.1	3.1
O=C(COC(=O)c1ccncc1)c1ccc(Cl)c(Cl)c1	-1.2	-8.5	.	1.4	6.4	-15.8	.	.
CC(C)(C)SCCNC(=O)CN(c1ccccc1)S(=O)(=O)c1ccccc1	11.6	-6.2	.	-0.4	9.8	-7.4	.	.
O=c1cc(-c2ccc([N+](=O)[O-])cc2)c2ccc(O)cc2o1	-7.1	17.5	.	11.9*	1.9	5.5	1.5	7.6
N=c1n(CCN2CCOCC2)c2ccccc2n1CC(=O)c1ccc(Cl)c(Cl)c1	-7.5	-5.0	7.3	3.2	16.2	-4.8	.	.
C=CCn1c(=N)c(C(=O)NCCCOC)cc2c(=O)n3ccccc3nc21	-13.2	-1.9	4.0	11.3*	12.1	-5.9	7.9	8.9
Cc1cc(Oc2ccc(-c3nnc(-c4ccccc4)o3)cc2[N+](=O)[O-])ccc1Cl	-1.7	-8.0	2.0	13.8*	8.3	5.3	-0.7	1.6
Cc1ccc(/C=C/C(=O)OCn2nnc3ccccc3c2=O)o1	-22.1	1.9	.	-0.5	.	11.1	.	.
COC(=O)c1sc(NC(=S)NC(=O)c2ccccc2C)nc1C	-4.4	7.2	.	0.0	-0.3	-12.0	.	.
CCCN(CCC)S(=O)(=O)c1ccc(C(=O)Nc2nc3c(s2)CCc2ccccc2-3)cc1	-13.6	1.1	-0.9	28.9*	-1.0	3.2	-1.4	-7.3
O=C(COc1ccc(/C=N/NS(=O)(=O)c2ccccc2)cc1)NCc1ccccc1	-0.5	-0.1	1.5	-0.9	-2.9	-3.0	.	.
Cn1cccc1C(=O)C(=O)Nc1ccc(Cl)cc1	3.5	3.8	0.5	0.6	-1.3	11.7	.	.
COc1ccccc1Nc1nc(NCC2CCCO2)c2ccccc2n1 (configuration not stated)	-15.2	-0.1	.	2.7	14.5	25.8	.	.
CCOc1ccc(-c2csc(NC(=O)CSC3=NC(=O)CN3C(C)=O)n2)c2ccccc12	5.0	-18.9	-3.8	2.2	1.3	13.1	.	.
